Laboratory results: ChEMBL document CHEMBL4689842, “EUbOPEN Chemogenomics Library wave 1” (2021)
“And” between values parts separate entries of the source, which are not always exact repeats. Equal values may be shown once.

System: U2OS
Test: Multiplex assay against U2OS
Assay type: toxicity, cell-based
Conditions: human
Method in brief: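 On a CQ1 microscope at 37°C and 5% CO2, live cells were imaged after compound addition. They had been stained at seeding with Hoechst33342, BioTracker Green Microtubule Cytoskeleton Dye, MitoTracker Red and Annexin V Alexa Fluor 680. CellPathfinder machine-learning gating assigned cells to Hoechst high-intensity objects or normal cells, normal cells to healthy, pyknosed or fragmented nuclei, and pyknosed cells to mitotic or apoptotic. Tubulin, mitochondrial-mass and membrane-permeability phenotypes are per cents of healthy-nucleus cells.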

[1] = 12 h, 1 µM, compound concentration 1 uM, replicate 1
[2] = 12 h, 1 µM, compound concentration 1 uM, replicate 2
[3] = 12 h, 10 µM, compound concentration 10 uM, replicate 1
[4] = 12 h, 10 µM, compound concentration 10 uM, replicate 2
[5] = 24 h, 1 µM, compound concentration 1 uM, replicate 1
[6] = 24 h, 1 µM, compound concentration 1 uM, replicate 2
[7] = 24 h, 10 µM, compound concentration 10 uM, replicate 1
[8] = 24 h, 10 µM, compound concentration 10 uM, replicate 2
[9] = 48 h, 1 µM, compound concentration 1 uM, replicate 1
[10] = 48 h, 1 µM, compound concentration 1 uM, replicate 2
[11] = 48 h, 10 µM, compound concentration 10 uM, replicate 1
[12] = 48 h, 10 µM, compound concentration 10 uM, replicate 2

In the case of `C=CC(=O)Nc1cccc(C(=O)Nc2ccc(Nc3cc(-c4[nH]c(SC)nc4C)ccn3)cc2)c1`, the “Population Apoptotic (%)” value [1] was 52%, the “Population Fragmented Nuclei (%)” value [1] was 9% and the “Population Healthy Nuclei (%)” value [1] was 78%. For the same compound, the “Population Hoechst High Intensity Objects (%)” value [1] was 8%, the “Population Membrane Permeable-Phenotype (%)” value [1] was 4% and the “Population Mitochondria Different-Phenotype (%)” value [1] was 8%. The “Population Mitotic Cells (%)” value [1] was 47%, the “Population Normal (%)” value [1] was 91% and the “Population Pyknosed Nuclei (%)” value [1] was 12%. For the same compound, the “Population Tubulin-Different-Phenotype (%)” value [1] was 11%, the “Total Cell Count” value [1] was 259 and the “Population Apoptotic (%)” value [2] was 0%. For the same compound, the “Population Fragmented Nuclei (%)” value [2] was 2%, the “Population Healthy Nuclei (%)” value [2] was 94% and the “Population Hoechst High Intensity Objects (%)” value [2] was 14%. The “Population Membrane Permeable-Phenotype (%)” value [2] was 0%, the “Population Mitochondria Different-Phenotype (%)” value [2] was 7% and the “Population Mitotic Cells (%)” value [2] was 100%. For the same compound, the “Population Normal (%)” value [2] was 85%, the “Population Pyknosed Nuclei (%)” value [2] was 2% and the “Population Tubulin-Different-Phenotype (%)” value [2] was 23%. The “Total Cell Count” value [2] was 112, the “Population Fragmented Nuclei (%)” value [3] was 7% and the “Population Healthy Nuclei (%)” value [3] was 77%. For the same compound, the “Population Hoechst High Intensity Objects (%)” value [3] was 6%, the “Population Membrane Permeable-Phenotype (%)” value [3] was 3% and the “Population Mitochondria Different-Phenotype (%)” value [3] was 8%. For the same compound, the “Population Mitotic Cells (%)” value [3] was 59%, the “Population Normal (%)” value [3] was 93% and the “Population Pyknosed Nuclei (%)” value [3] was 14%. The “Population Tubulin-Different-Phenotype (%)” value [3] was 9%, the “Total Cell Count” value [3] was 171 and the “Population Apoptotic (%)” value [4] was 40%. For the same compound, the “Population Fragmented Nuclei (%)” value [4] was 6%, the “Population Healthy Nuclei (%)” value [4] was 83% and the “Population Hoechst High Intensity Objects (%)” value [4] was 18%. For the same compound, the “Population Membrane Permeable-Phenotype (%)” value [4] was 7%, the “Population Mitochondria Different-Phenotype (%)” value [4] was 12% and the “Population Mitotic Cells (%)” value [4] was 60%. The “Population Normal (%)” value [4] was 81%, the “Population Pyknosed Nuclei (%)” value [4] was 10% and the “Population Tubulin-Different-Phenotype (%)” value [4] was 12%. The “Total Cell Count” value [4] was 78, the “Population Apoptotic (%)” value [5] was 40% and the “Population Fragmented Nuclei (%)” value [5] was 13%. For the same compound, the “Population Healthy Nuclei (%)” value [5] was 76%, the “Population Hoechst High Intensity Objects (%)” value [5] was 4% and the “Population Membrane Permeable-Phenotype (%)” value [5] was 5%. The “Population Mitochondria Different-Phenotype (%)” value [5] was 5%, the “Population Mitotic Cells (%)” value [5] was 60% and the “Population Normal (%)” value [5] was 95%. For the same compound, the “Population Pyknosed Nuclei (%)” value [5] was 10%, the “Population Tubulin-Different-Phenotype (%)” value [5] was 18% and the “Total Cell Count” value [5] was 278. The “Population Apoptotic (%)” value [6] was 37%, the “Population Fragmented Nuclei (%)” value [6] was 3% and the “Population Healthy Nuclei (%)” value [6] was 87%. For the same compound, the “Population Membrane Permeable-Phenotype (%)” value [6] was 2%, the “Population Mitochondria Different-Phenotype (%)” value [6] was 10% and the “Population Mitotic Cells (%)” value [6] was 62%. The “Population Pyknosed Nuclei (%)” value [6] was 8%, the “Population Tubulin-Different-Phenotype (%)” value [6] was 25% and the “Total Cell Count” value [6] was 122. The “Population Apoptotic (%)” value [7] was 52%, the “Population Fragmented Nuclei (%)” value [7] was 7% and the “Population Healthy Nuclei (%)” value [7] was 83%. For the same compound, the “Population Hoechst High Intensity Objects (%)” value [7] was 5%, the “Population Membrane Permeable-Phenotype (%)” value [7] was 5% and the “Population Mitochondria Different-Phenotype (%)” value [7] was 6%. The “Population Mitotic Cells (%)” value [7] was 47%, the “Population Normal (%)” value [7] was 94% and the “Population Pyknosed Nuclei (%)” value [7] was 8%. The “Population Tubulin-Different-Phenotype (%)” value [7] was 6%, the “Total Cell Count” value [7] was 208 and the “Population Apoptotic (%)” value [8] was 40%. The “Population Fragmented Nuclei (%)” value [8] was 5%, the “Population Healthy Nuclei (%)” value [8] was 85% and the “Population Hoechst High Intensity Objects (%)” value [8] was 11%. For the same compound, the “Population Membrane Permeable-Phenotype (%)” value [8] was 8%, the “Population Mitochondria Different-Phenotype (%)” value [8] was 14% and the “Population Mitotic Cells (%)” value [8] was 60%. For the same compound, the “Population Normal (%)” value [8] was 88%, the “Population Pyknosed Nuclei (%)” value [8] was 9% and the “Population Tubulin-Different-Phenotype (%)” value [8] was 12%. The “Total Cell Count” value [8] was 95, the “Population Apoptotic (%)” value [9] was 37% and the “Population Fragmented Nuclei (%)” value [9] was 5%. The “Population Healthy Nuclei (%)” value [9] was 86%, the “Population Hoechst High Intensity Objects (%)” value [9] was 3% and the “Population Membrane Permeable-Phenotype (%)” value [9] was 4%. The “Population Mitochondria Different-Phenotype (%)” value [9] was 10%, the “Population Mitotic Cells (%)” value [9] was 62% and the “Population Normal (%)” value [9] was 96%. The “Population Pyknosed Nuclei (%)” value [9] was 7%, the “Population Tubulin-Different-Phenotype (%)” value [9] was 17% and the “Total Cell Count” value [9] was 291. The “Population Apoptotic (%)” value [10] was 18%, the “Population Fragmented Nuclei (%)” value [10] was 6% and the “Population Healthy Nuclei (%)” value [10] was 85%. The “Population Hoechst High Intensity Objects (%)” value [10] was 4%, the “Population Membrane Permeable-Phenotype (%)” value [10] was 6% and the “Population Mitochondria Different-Phenotype (%)” value [10] was 13%. The “Population Mitotic Cells (%)” value [10] was 81%, the “Population Normal (%)” value [10] was 95% and the “Population Pyknosed Nuclei (%)” value [10] was 8%. The “Population Tubulin-Different-Phenotype (%)” value [10] was 28%, the “Total Cell Count” value [10] was 117 and the “Population Apoptotic (%)” value [11] was 31%. For the same compound, the “Population Fragmented Nuclei (%)” value [11] was 7%, the “Population Healthy Nuclei (%)” value [11] was 84% and the “Population Hoechst High Intensity Objects (%)” value [11] was 3%. The “Population Membrane Permeable-Phenotype (%)” value [11] was 2%, the “Population Mitochondria Different-Phenotype (%)” value [11] was 9% and the “Population Mitotic Cells (%)” value [11] was 68%. For the same compound, the “Population Normal (%)” value [11] was 96%, the “Population Pyknosed Nuclei (%)” value [11] was 8% and the “Total Cell Count” value [11] was 316. For the same compound, the “Population Apoptotic (%)” value [12] was 11%, the “Population Fragmented Nuclei (%)” value [12] was 9% and the “Population Healthy Nuclei (%)” value [12] was 80%. For the same compound, the “Population Hoechst High Intensity Objects (%)” value [12] was 9%, the “Population Membrane Permeable-Phenotype (%)” value [12] was 4% and the “Population Mitochondria Different-Phenotype (%)” value [12] was 17%. The “Population Mitotic Cells (%)” value [12] was 88%, the “Population Normal (%)” value [12] was 90% and the “Population Pyknosed Nuclei (%)” value [12] was 10%. For the same compound, the “Population Tubulin-Different-Phenotype (%)” value [12] was 10% and the “Total Cell Count” value [12] was 133.

For `CC(C)C(=O)Nc1n[nH]c2cc(-c3cccc(NS(=O)(=O)C4CC4)c3)ccc12`, the “Population Apoptotic (%)” value [1] was 33% and 20%, the “Population Fragmented Nuclei (%)” value [1] was 8% and 3% and the “Population Healthy Nuclei (%)” value [1] was 88% and 86%. The “Population Membrane Permeable-Phenotype (%)” value [1] was 18% and 12%, the “Population Mitochondria Different-Phenotype (%)” value [1] was 22% and 20% and the “Population Mitotic Cells (%)” value [1] was 66% and 80%. For the same compound, the “Population Normal (%)” value [1] was 98% and 95%, the “Population Pyknosed Nuclei (%)” value [1] was 3% and 9% and the “Population Tubulin-Different-Phenotype (%)” value [1] was 21% and 32%. The “Total Cell Count” value [1] was 108 and 215, the “Population Apoptotic (%)” value [2] was 25% and 16% and the “Population Fragmented Nuclei (%)” value [2] was 11%. The “Population Healthy Nuclei (%)” value [2] was 82% and 92%, the “Population Hoechst High Intensity Objects (%)” value [2] was 12% and 6% and the “Population Membrane Permeable-Phenotype (%)” value [2] was 21% and 10%. For the same compound, the “Population Mitochondria Different-Phenotype (%)” value [2] was 42% and 28%, the “Population Mitotic Cells (%)” value [2] was 75% and 83% and the “Population Normal (%)” value [2] was 87% and 94%. For the same compound, the “Population Pyknosed Nuclei (%)” value [2] was 5% and 4%, the “Population Tubulin-Different-Phenotype (%)” value [2] was 26% and 18% and the “Total Cell Count” value [2] was 122 and 78. For the same compound, the “Population Apoptotic (%)” value [5] was 27% and 25%, the “Population Fragmented Nuclei (%)” value [5] was 5% and 2% and the “Population Healthy Nuclei (%)” value [5] was 90% and 89%. For the same compound, the “Population Hoechst High Intensity Objects (%)” value [5] was 2% and 3%, the “Population Membrane Permeable-Phenotype (%)” value [5] was 12% and 10% and the “Population Mitochondria Different-Phenotype (%)” value [5] was 17% and 24%. The “Population Mitotic Cells (%)” value [5] was 72% and 75%, the “Population Normal (%)” value [5] was 97% and 96% and the “Population Pyknosed Nuclei (%)” value [5] was 4% and 8%. The “Population Tubulin-Different-Phenotype (%)” value [5] was 23% and 38%, the “Total Cell Count” value [5] was 152 and 246 and the “Population Apoptotic (%)” value [6] was 18% and 21%. For the same compound, the “Population Fragmented Nuclei (%)” value [6] was 4% and 3%, the “Population Healthy Nuclei (%)” value [6] was 82% and 88% and the “Population Hoechst High Intensity Objects (%)” value [6] was 8% and 4%. For the same compound, the “Population Mitochondria Different-Phenotype (%)” value [6] was 41% and 31%, the “Population Mitotic Cells (%)” value [6] was 81% and 78% and the “Population Normal (%)” value [6] was 91% and 95%. The “Population Pyknosed Nuclei (%)” value [6] was 12% and 7%, the “Population Tubulin-Different-Phenotype (%)” value [6] was 35% and the “Total Cell Count” value [6] was 144 and 96.
